Data reported in ChEMBL document CHEMBL1799968, “Dimethyl-diphenyl-propanamide derivatives as nonsteroidal dissociated glucocorticoid receptor agonists” (J Med Chem, 2010).

Key:
Glucocorticoid receptor [1] = target: T1, Glucocorticoid receptor (Homo sapiens, UniProt P04150); test: Transactivation activity of glucocorticoid receptor ligand binding domain expressed in human NP-1 Hela cells co-expressing GAL4 DNA binding domain by luciferase reporter gene assay; assay type: cell-based
T1 sequence (P04150 whole entry): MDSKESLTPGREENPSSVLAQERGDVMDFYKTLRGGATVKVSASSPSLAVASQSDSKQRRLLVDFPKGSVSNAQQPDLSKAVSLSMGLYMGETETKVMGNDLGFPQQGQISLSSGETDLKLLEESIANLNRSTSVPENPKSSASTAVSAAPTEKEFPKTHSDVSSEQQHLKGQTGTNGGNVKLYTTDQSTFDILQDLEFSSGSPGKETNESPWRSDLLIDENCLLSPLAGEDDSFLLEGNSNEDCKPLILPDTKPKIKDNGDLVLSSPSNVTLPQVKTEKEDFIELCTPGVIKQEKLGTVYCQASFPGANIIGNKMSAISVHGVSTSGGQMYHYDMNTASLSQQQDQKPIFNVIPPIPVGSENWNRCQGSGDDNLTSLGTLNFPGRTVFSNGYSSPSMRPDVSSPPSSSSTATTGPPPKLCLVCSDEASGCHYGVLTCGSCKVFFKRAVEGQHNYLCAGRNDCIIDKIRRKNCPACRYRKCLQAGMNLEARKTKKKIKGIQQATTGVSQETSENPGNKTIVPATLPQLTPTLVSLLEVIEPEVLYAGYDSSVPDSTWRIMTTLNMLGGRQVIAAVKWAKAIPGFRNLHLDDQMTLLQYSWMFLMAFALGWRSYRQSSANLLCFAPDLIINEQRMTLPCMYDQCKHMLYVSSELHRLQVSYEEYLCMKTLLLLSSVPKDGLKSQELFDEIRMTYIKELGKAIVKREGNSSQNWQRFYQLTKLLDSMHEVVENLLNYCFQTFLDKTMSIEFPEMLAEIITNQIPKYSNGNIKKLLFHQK

[2] = target: T2, Glucocorticoid receptor (Homo sapiens) (UniProt P04150); test: Transrepression activity of glucocorticoid receptor in human A549 cells assessed as inhibition of IL1beta-stimulated NFkappaB-dependent E-selectin transcription by luciferase reporter gene assay relative to Dexamethasone; assay type: cell-based
T2 sequence (whole entry): T1 sequence (P04150 whole entry)

[3] = target: T2, Glucocorticoid receptor (Homo sapiens); test: Transrepression activity of glucocorticoid receptor in human A549 cells expressing AP-1 assessed as inhibition of PMA-induced AP-1 activity by luciferase reporter gene assay relative to Dexamethasone; assay type: cell-based
Method in brief: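 Human A549 lung epithelial cells stably transfected with a 5×AP-1 response element luciferase reporter. AP-1 was induced with PMA (15 ng/mL), and inhibition was read as decreased luciferase.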

Glucocorticoid receptor [4] = target: T1, Glucocorticoid receptor; test: Transrepression activity of glucocorticoid receptor in human A549 cells expressing AP-1 assessed as inhibition of PMA-induced AP-1 activity by luciferase reporter gene assay; assay type: cell-based
[5] = target: T2, Glucocorticoid receptor (Homo sapiens); test: Transactivation activity at glucocorticoid receptor in human 13D3/Huh7 cells assessed as induction of tyrosine aminotransferase activity after 24 hrs relative to Dexamethasone; assay type: cell-based; settings: Huh-7
Method in brief: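 Human 13D3/Huh7 hepatoma cells, 20 K/well, were incubated overnight at 37 °C/5% CO2. They were then treated overnight with compounds in assay medium containing 20 μM forskolin. The reaction was stopped with KOH and A340 read. Results are % activation, with EC50 derived.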

[6] = target: T2, Glucocorticoid receptor (Homo sapiens); test: Transactivation activity of glucocorticoid receptor ligand binding domain expressed in human NP-1 Hela cells co-expressing GAL4 DNA binding domain by luciferase reporter gene assay relative to Dexamethasone; assay type: cell-based
Method in brief: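 HeLa NP-1 cells stably carrying a GAL4 DBD–human GR LBD chimera with a GAL4 luciferase reporter. Agonist activity was read as increased luciferase activity.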

Glucocorticoid receptor [7] = target: T1, Glucocorticoid receptor; test: Transactivation activity at glucocorticoid receptor in human 13D3/Huh7 cells assessed as induction of tyrosine aminotransferase activity after 24 hrs; assay type: cell-based, Huh-7
Glucocorticoid receptor [8] = target: T1, Glucocorticoid receptor; test: Displacement of GS-red from GRapha by fluorescence polarization assay
Glucocorticoid receptor [9] = target: T1, Glucocorticoid receptor; test: Transrepression activity of glucocorticoid receptor in human A549 cells assessed as inhibition of IL1beta-stimulated NFkappaB-dependent E-selectin transcription by luciferase reporter gene assay; assay type: cell-based
Progesterone receptor = target: T3, Progesterone receptor (Homo sapiens, UniProt P06401); test: Binding affinity to progesterone receptor by fluorescence polarization assay
T3 sequence (P06401 whole entry): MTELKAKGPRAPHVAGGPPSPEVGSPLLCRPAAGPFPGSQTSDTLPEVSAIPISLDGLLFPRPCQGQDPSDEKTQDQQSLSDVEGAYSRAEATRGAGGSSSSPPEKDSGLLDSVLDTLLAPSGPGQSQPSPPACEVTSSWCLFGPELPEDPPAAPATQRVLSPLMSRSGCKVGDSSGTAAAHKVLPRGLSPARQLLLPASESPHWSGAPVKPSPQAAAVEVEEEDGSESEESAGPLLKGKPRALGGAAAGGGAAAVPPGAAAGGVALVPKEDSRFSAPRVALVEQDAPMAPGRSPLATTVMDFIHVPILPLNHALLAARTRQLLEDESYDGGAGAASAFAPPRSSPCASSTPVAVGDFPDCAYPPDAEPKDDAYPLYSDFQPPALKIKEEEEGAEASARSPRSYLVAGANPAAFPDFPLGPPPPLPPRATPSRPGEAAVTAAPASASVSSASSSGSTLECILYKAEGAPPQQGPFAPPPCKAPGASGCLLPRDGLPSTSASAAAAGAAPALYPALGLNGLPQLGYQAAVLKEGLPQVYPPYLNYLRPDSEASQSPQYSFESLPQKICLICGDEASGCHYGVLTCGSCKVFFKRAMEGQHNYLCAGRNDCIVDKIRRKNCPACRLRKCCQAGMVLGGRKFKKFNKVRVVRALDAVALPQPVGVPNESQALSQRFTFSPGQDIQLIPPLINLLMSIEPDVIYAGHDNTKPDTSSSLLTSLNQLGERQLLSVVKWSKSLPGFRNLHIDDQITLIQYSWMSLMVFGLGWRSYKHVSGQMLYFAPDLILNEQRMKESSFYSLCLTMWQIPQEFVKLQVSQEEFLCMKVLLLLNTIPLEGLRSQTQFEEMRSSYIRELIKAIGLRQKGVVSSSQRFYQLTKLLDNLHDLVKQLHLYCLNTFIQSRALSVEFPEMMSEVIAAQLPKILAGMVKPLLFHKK
Method in brief: (§1)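 Fluorescence polarization competition of test compound against a fluorescently labelled ligand for binding to full-length receptor or its ligand-binding domain.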

Androgen receptor = target: T4, Androgen receptor (Homo sapiens, UniProt P10275); test: Binding affinity to androgen receptor by fluorescence polarization assay; method in brief: as §1
T4 sequence (P10275 whole entry): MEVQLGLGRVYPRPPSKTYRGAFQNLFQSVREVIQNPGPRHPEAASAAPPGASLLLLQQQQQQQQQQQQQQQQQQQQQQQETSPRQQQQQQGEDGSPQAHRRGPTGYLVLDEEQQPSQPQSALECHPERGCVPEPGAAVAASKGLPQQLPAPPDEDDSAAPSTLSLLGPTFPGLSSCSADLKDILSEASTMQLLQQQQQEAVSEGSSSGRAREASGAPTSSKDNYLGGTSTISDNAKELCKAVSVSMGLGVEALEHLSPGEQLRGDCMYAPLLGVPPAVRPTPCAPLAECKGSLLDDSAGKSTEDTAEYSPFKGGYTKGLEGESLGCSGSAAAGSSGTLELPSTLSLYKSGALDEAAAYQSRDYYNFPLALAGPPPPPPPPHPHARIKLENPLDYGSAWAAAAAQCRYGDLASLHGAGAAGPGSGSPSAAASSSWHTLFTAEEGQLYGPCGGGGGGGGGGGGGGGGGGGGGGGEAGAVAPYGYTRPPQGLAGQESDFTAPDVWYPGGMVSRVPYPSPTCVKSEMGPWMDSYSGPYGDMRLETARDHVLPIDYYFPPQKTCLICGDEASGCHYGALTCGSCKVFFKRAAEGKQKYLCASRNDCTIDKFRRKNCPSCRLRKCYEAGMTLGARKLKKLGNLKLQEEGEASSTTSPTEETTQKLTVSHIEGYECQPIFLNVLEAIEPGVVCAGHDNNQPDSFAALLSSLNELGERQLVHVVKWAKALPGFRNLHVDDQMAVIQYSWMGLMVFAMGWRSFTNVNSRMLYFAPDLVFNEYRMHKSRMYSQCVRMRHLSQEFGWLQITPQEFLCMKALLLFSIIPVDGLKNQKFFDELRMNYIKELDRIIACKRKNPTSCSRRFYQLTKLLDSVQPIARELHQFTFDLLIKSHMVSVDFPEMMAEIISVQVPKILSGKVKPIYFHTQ

Compound	EC50 (Glucocorticoid receptor [1]) [nM]	Efficacy [2] [%]	Efficacy [3] [%]	EC50 (Glucocorticoid receptor [4]) [nM]	Efficacy [5] [%]	Efficacy [6] [%]	EC50 (Glucocorticoid receptor [7]) [nM]	Ki (Glucocorticoid receptor [8]) [nM]	EC50 (Glucocorticoid receptor [9]) [nM]	Ki (Progesterone receptor) [nM]	Ki (Androgen receptor) [nM]
CC(C)(C(=O)Nc1nncs1)C1c2ccccc2Oc2ccccc21	> 10000	–	–	> 5000	–	–	–	6	> 5000	–	–
CC(C)(C(=O)Nc1nccs1)[C@H](c1ccccc1)c1ccc(O)cc1	> 10000	–	–	> 10000	–	–	> 10000	–	–	–	–
CC(C)(C(=O)Nc1nccs1)[C@H](c1ccccc1)c1ccc(O)c(F)c1	> 10000	12	16	> 10000	–	–	> 5000	4.6	> 5000	–	–
Cc1cc([C@H](c2ccccc2)C(C)(C)C(=O)Nc2nncs2)ccc1O	–	–	–	–	–	–	–	–	–	140	> 4000
CC(C)(C(=O)Nc1nccs1)[C@@H](c1ccccc1)c1ccc(O)c(C#N)c1	> 10000	48	74	506	16	–	> 5000	0.9	206	144	> 3000
CC(C)(C(=O)Nc1nncs1)[C@@H]1c2ccccc2Oc2cc(O)ccc21	> 10000	–	–	> 5000	–	–	–	58.7	> 5000	–	–

Second part, the compound after the results:

EC50 (Glucocorticoid receptor [1]) [nM]	Efficacy [2] [%]	Efficacy [3] [%]	EC50 (Glucocorticoid receptor [4]) [nM]	Efficacy [5] [%]	Efficacy [6] [%]	EC50 (Glucocorticoid receptor [7]) [nM]	Ki (Glucocorticoid receptor [8]) [nM]	EC50 (Glucocorticoid receptor [9]) [nM]	Ki (Progesterone receptor) [nM]	Ki (Androgen receptor) [nM]	Compound
863	50	63	61.4	20	14	2580	2.5	125	–	–	CC(C)(C(=O)Nc1nccs1)C(c1ccccc1)c1ccc(O)cc1 (racemic)
> 10000	16	–	> 10000	–	–	2320	7.3	> 5000	–	–	CC(=O)c1cc([C@H](c2ccccc2)C(C)(C)C(=O)Nc2nccs2)ccc1O
67.2	75	87	12.7	57	54	46.5	0.4	6.2	–	–	CC(C)(C(=O)Nc1nncs1)[C@@H](c1ccccc1)c1ccc(O)c(Br)c1
216	63	77	51.1	41	39	197	0.6	37.7	–	–	CC(C)(C(=O)Nc1nccs1)C(c1ccccc1)c1ccc(O)c(F)c1 (racemic)
